Data taken from ChEMBL document CHEMBL1121634, “Heat-induced formation of alpha,beta-unsaturated nucleoside dialdehydes and their activity with adenosine deaminase” (J Med Chem, 1980).

Key:
Adenosine deaminase [1] = biological target: T1, Adenosine deaminase (Bos taurus, UniProt P56658); assay: Inhibitory constant against adenosine deaminase in 0.05 M sodium phosphate buffer at pH 7.0 was determined before heating
T1 sequence (P56658 whole entry): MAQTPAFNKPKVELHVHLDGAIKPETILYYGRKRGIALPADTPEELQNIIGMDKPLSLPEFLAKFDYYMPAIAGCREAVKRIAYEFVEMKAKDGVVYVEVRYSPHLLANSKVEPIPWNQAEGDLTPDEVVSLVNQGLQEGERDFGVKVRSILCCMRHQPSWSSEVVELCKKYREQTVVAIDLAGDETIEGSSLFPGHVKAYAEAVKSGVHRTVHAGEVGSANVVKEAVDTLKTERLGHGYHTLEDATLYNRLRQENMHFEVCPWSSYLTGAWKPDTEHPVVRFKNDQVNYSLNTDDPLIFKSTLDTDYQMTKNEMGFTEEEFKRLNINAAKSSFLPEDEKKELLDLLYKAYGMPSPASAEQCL

Adenosine deaminase [2] = biological target: T1, Adenosine deaminase; assay: Inhibitor constant against adenosine deaminase in 0.05 M sodium phosphate buffer at pH 7.0 was determined after heating to 100 degrees celsius
In short: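 Dialdehyde heated at 100 °C in aqueous phosphate buffer before testing. Adenosine deaminase (0.25 unit) added to buffered adenosine (30–70 μM, at least five levels) with dialdehyde (3–190 μM, two levels). Rate of absorbance change at 265 nm followed at 25 °C, 0.05 M sodium phosphate, pH 7.0. Ki from Lineweaver–Burk plots fitted by Wilkinson least squares.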

Adenosine deaminase [3] = biological target: T1, Adenosine deaminase; assay: Inhibitory constant against adenosine deaminase in 0.05 M sodium phosphate buffer at pH 7.0, was determined before heating
Adenosine deaminase [4] = biological target: T1, Adenosine deaminase; assay: Inhibitor constant against adenosine deaminase in 0.05 M sodium phosphate buffer at pH 7.0, was determined after heating to 100 degrees celsius
In short: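 Dialdehyde pre-heated as an aqueous phosphate-buffer solution at 100 °C (about 1 h). Adenosine deaminase (0.25 unit) added to buffered adenosine (30–70 μM) plus dialdehyde (3-190 μM) in 0.05 M sodium phosphate, pH 7.0, 25 °C. Absorbance change at 265 nm followed. At least five substrate and two inhibitor levels used. Ki from Lineweaver–Burk plots, least-squares lines.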

Compound | Ki (Adenosine deaminase [1]) [µM] | Ki (Adenosine deaminase [2]) [µM] | Ki (Adenosine deaminase [3]) [µM] | Ki (Adenosine deaminase [4]) [µM]
Nc1ncnc2c1ncn2[C@H](C=O)OCC=O | 780 | 800 | – | –
Nc1ncnc2c1ncn2[C@@H](C=O)OCC=O | 46 | 30 | – | –
C=C(C=O)OC(C=O)n1cnc2c(N)ncnc21 (centres undefined) | 4 | – | – | –
Nc1ncnc2c1ncn2[C@@H](C=O)O[C@@H](C=O)CO | – | – | 520 | 5
C[C@@H](C=O)O[C@@H](C=O)n1cnc2c(N)ncnc21 (stereo in doubt; 13) | 160 | 100 | – | –
C[C@@H](C=O)O[C@@H](C=O)n1cnc2c(N)ncnc21 (stereo in doubt; 4) | 28 | 30 | – | –
Nc1ncnc2c1ncn2[C@H](C=O)O[C@@H](C=O)CO | – | 8 | 310 | –

Now from value to compound:

Ki (Adenosine deaminase [1]) [µM] | Ki (Adenosine deaminase [2]) [µM] | Ki (Adenosine deaminase [3]) [µM] | Ki (Adenosine deaminase [4]) [µM] | Compound
– | 69 | – | – | CC(O)[C@H](C=O)O[C@@H](C=O)n1cnc2c(N)ncnc21 (stereo in doubt; 8)
– | 21 | – | – | CC(O)[C@H](C=O)OC(C=O)n1cnc2c(N)ncnc21 (single isomer, unassigned)
– | 38 | – | – | CC(O)[C@H](C=O)O[C@@H](C=O)n1cnc2c(N)ncnc21 (stereo in doubt; 9)
– | 24 | – | – | CC(O)[C@@H](C=O)OC(C=O)n1cnc2c(N)ncnc21 (single isomer, unassigned; 7)
150 | 20 | – | – | CC(O)[C@@H](C=O)OC(C=O)n1cnc2c(N)ncnc21 (single isomer, unassigned; 10)
